In the library only some 1.2% were active in any assay of this set; here they are far more common.
S1P3 antag: antagonists of human S1P3 receptor; Q99500; CHO S1P3 NFAT-BLA reporter, FRET fluorescence, antagonist mode; inhibition, % at 4.98 µM; hit rate 0.27% among 170,000; AID 485;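 active = inhibition above the plate cutoff, the mean inhibition of test wells on that plate plus 3 SD, cut at about 28% in these data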;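 also: cells challenged with S1P at its EC80 of 0.8 µM; blue over green emission ratio from cleaved BLA substrate after 4 h stimulation; 0% = S1P-stimulated wells and 100% = unstimulated DMSO-only wells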
FXIa inh: factor XIa (human) inhibition; hit rate 0.14% among 220,000; AID 798; inhibition, % at 5 µM; purified FXIa, Boc-Glu-Ala-Arg-AMC fluorogenic substrate; P03951;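 active = inhibition of at least 40%; inactive = inhibition below 40%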;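 also: fluorescence of freed AMC excited at 355 nm; 0% = enzyme without compound and 100% = no enzyme blank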
hK5 inh: blocks human kallikrein 5 protease activity. AID 873. inhibition, % at 5 µM. recombinant hK5, fluorogenic AMC substrate cleavage. hit rate 0.59% among 210,000. Q9Y337;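 active = inhibition of 40% or more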;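 also: 0% = enzyme controls without compound and 100% = no-enzyme blanks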
thrombin 1536: blocks human thrombin protease activity; P00734; alpha-thrombin, Boc-VPR-AMC fluorogenic substrate cleavage; inhibition, % at 5 µM; hit rate 0.26% among 220,000; AID 1046;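 active = inhibition at or above 40%; inactive = inhibition below 40%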;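 also: 0% = enzyme with no compound and 100% = wells without enzyme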
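Material: human alpha-thrombin protein. Incubation: reaction at ambient temperature. Technique: fluorescence of released AMC, ex 355 nm, em 460 nm. Control set: no-compound enzyme wells and no-enzyme blanks. Also added: Boc-VPR-AMC substrate, 15 µM final. Buffer or medium: pH 7.5 Tris (50 mM) with NaCl 150 mM, Tween 20 0.05%.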
DTT redox prof: compounds producing H2O2 with reducing agent – biochemical, NIH compound library profiling, artefact control for MLSCN library redox annotation, primary screen. DTT-dependent redox cycling H2O2, phenol red/HRP absorbance; 100% = 100 µM peroxide control, 0% = buffer. activation, % at 10 µM. hit rate 0.03% among 200,000;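 active = activation of at least 50% relative to the plate's high and low controls in the primary single-dose screen; inactive = activation below 50%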;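 also: compound incubated with DTT at 0.8 mM final as the reducing agent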
FXIIa inh 1536: factor XIIa (human) inhibition | hit rate 0.3% among 220,000 | inhibition, % at 5 µM | purified FXIIa, Boc-QGR-AMC fluorogenic substrate, 2 h | P00748; in the data active = inhibition above about 40%;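 also: 0% = enzyme with no compound and 100% = blank without enzyme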
Target sequence (P00748 20-372 limits assumed): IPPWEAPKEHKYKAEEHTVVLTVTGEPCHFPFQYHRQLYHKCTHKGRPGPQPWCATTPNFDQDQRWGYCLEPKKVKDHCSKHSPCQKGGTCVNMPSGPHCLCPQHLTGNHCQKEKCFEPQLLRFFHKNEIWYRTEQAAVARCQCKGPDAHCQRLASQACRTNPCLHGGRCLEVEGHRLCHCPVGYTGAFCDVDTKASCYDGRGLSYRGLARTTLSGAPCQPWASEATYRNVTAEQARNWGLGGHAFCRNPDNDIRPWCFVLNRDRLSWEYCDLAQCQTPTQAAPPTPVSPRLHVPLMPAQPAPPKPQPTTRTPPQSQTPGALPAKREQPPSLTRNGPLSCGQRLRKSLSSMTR
Target sequence (P00748 373-615 limits assumed): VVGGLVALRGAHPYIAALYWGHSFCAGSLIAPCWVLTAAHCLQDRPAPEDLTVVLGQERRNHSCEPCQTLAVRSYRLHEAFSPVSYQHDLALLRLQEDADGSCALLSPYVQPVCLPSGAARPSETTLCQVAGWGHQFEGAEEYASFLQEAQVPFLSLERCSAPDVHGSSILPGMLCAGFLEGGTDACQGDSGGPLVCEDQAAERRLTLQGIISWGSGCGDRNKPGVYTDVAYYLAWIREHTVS
An asterisk follows results filed as active; · = no result shown; ! = a repeat was not active.

SMILES | S1P3 antag | FXIa inh | hK5 inh | thrombin 1536 | DTT redox prof | FXIIa inh 1536
COCCNC(=O)CSc1nc2ccc(N3CCOCC3)cc2c(=O)n1Cc1ccc(OC)cc1 | · | -6 | 103* | 3 | -4 | -7
CCn1c(SCC(N)=O)nnc1C(C)C | -20 | -2 | -1 | 97* | -2 | 8
Cc1cc(N/N=C2\CC(C)CC(C)(C)C2)nc2ccccc12 (stereo not drawn) | -17 | -9 | -3 | -27 | -1 | 4
Cc1ccc(NC(=O)OCc2ccccc2S(C)=O)cc1 (stereo not drawn) | -3 | 0 | 1 | -4 | 0 | 12
CC(=O)c1c(NCc2ccccc2)nc(=O)n(-c2ccccc2)c1C | -10 | 2 | 70* | 11 | 0 | 11
COc1ccc(S(=O)(=O)NCCC(C)C)cc1OC | 19 | 4 | 121* | 10 | 0 | 18
c1ccc2c(c1)COC(CNC1CCCCC1)OC2 | -5 | -4 | -13 | 1 | -2 | 10
CC(C)CN(CC(C)C)c1nc(N)c(C#N)c(CC#N)c1C#N | 94* | 14 | -1 | -5 | -3 | 12
Cc1noc(C)c1C(=O)N1CCC(C(=O)c2ccc(F)cc2F)CC1 | -4 | 0 | -4 | -8 | · | 2
Cc1ccccc1/C=C1\SC(=S)N(/N=C/c2cc([N+](=O)[O-])ccc2O)C1=O | 15 | 2 | 5 | 56* | -1 | 13
CC1CN(S(=O)(=O)c2cccc3nsnc23)CC(C)O1 (stereo not drawn) | · | -4 | -10 | -2 | 1 | 6
Cc1cccc(-n2c(O)c(C=Nc3ccc(O)cc3)c3ccccc3c2=O)n1 | 2 | 0 | -5 | 1 | 1 | 7
COc1ccc(Oc2ccccc2/C=C/C(=O)O)cc1 | · | 2 | -5 | 0 | 2 | 14
CC(=O)n1nc(-c2ccccc2)nc1NCc1cccs1 | -10 | -5 | -3 | 97* | 0 | 3
CS(=O)(=O)c1nc(-c2ccc(Br)cc2)n[nH]1 | 2 | 3 | -2 | -6 | 0 | 98*
NC(=O)[C@@H]1CC2(CC(c3cccc(NC(=O)[C@@H]4CCC(=O)N4)c3)=NO2)CN1C(=O)Cc1ccc([N+](=O)[O-])cc1 (stereo partly drawn) | · | 1 | 3 | -2 | · | 5
COc1ccc2nc3ccccc3nc2c1N | -1 | 29 | 19 | 15 | · | 44*
O=c1c(Cc2ccccc2)c(O)ccn1CCc1cnc[nH]1 | -7 | 1 | -1 | -7 | -1 | 8
COc1ccccc1CN1CCNC(=O)C1CC(=O)N(C)Cc1cnccn1 (stereo not drawn) | 7 | 32 | 42* | 22 | -1 | 49*
O=C1C(=O)N(CC2CCCO2)C(c2ccccc2[N+](=O)[O-])/C1=C(/O)c1ccccc1 (stereo not drawn) | -10 | 0 | 0 | · | 0 | 10
Cc1cc(S(=O)(=O)NCc2ccc(N3CCN(C)CC3)cc2)c(C)s1 | -5 | 2 | -3 | -2 | · | 7
COC(=O)C(NC(=O)c1ccco1)(Nc1nc(C)cs1)C(F)(F)F (stereo not drawn) | · | 35 | -11 | -6 | -2 | 54*
COc1ccc(CC(=O)Nc2ccccc2N2CCCCC2)cc1OC | -11 | 22 | 112* | 4 | · | 30
CCN(CCNS(=O)(=O)c1ccc2c(c1)oc(=O)n2C)c1ccccc1 | -28 | -2 | 42* | -5 | -1 | 6
COc1ccc2c(c1)nc(SCC(O)c1ccccc1)n2C (stereo not drawn) | 8 | -2 | 2 | -5 | -1 | 11
SMILES | S1P3 antag | FXIa inh | hK5 inh | thrombin 1536 | DTT redox prof | FXIIa inh 1536
COc1ccc(-c2cc(C(F)F)n3ncc(C(=O)N4CCc5ccccc54)c3n2)cc1 | -6 | 1 | 2 | 20 | 1 | 11
COc1cc(/C=C2/C(=O)NN(c3cccc(C)c3)C2=O)ccc1OC(=O)c1ccco1 | 10 | 19 | 60* | 6 | 1 | 12
COc1cccc(CN2CCNC(=O)C2CC(=O)N(C)Cc2cnccn2)c1OC (stereo not drawn) | -1 | 0 | -5 | -8 | -1 | 4
CCOC(=O)N1CCN(C(=O)c2oc3ccc(S(=O)(=O)N4CCOCC4)cc3c2C)CC1 | · | -8 | -9 | 40* | -1 | 3
COC(=O)CCCCCC(CCC(=O)OC)NC(C)=O (stereo not drawn) | 2 | 6 | 51* | 24 | 10 | 16
Cc1nn(C)c(=S)n1-c1ccc(Cl)cc1 | -21 | 28 | 44* | 1 | -1 | 31
COC(=O)NCC(c1cccnc1)N1CCN(c2ccccc2F)CC1 (stereo not drawn) | 102* | 10 | 2 | -1 | 0 | 16
Nc1nc(N)nc(COc2ccccc2)n1 | -7 | 0 | 5 | -5 | -1 | 9
O=C(NCC(=O)N(c1cccc(F)c1)C(C(=O)NC1CCCC1)c1cccnc1)c1cccs1 (stereo not drawn) | -5 | 2 | -2 | -10 | 0 | -1
COc1ccc(CN2C(=O)c3cccnc3C2Nc2cc(Cl)ccc2OC)cc1 (stereo not drawn) | 27 | 5 | 46* | 5 | -2 | 14
CC(=O)Nc1ccc(S(=O)(=O)N[C@@H](C)C(=O)OCc2cc([N+](=O)[O-])cc3c2OCOC3)cc1 | 3 | 0 | 4 | 5 | · | 6
O=C(CNCc1ccccn1)N1CCc2ccccc2C1 | 5 | -1 | -5 | -6 | · | 4
O=C(COC(=O)c1cccnc1)Nc1ccc2c(c1)OCO2 | -3 | -1 | -3 | 1 | -1 | 4
Cc1ccc(C(=O)n2nc(-c3ccccc3)nc2NCc2ccco2)cc1 | · | 5 | 11 | 12 | 2 | 12
COc1cccc(C(=O)NCC(=O)OCC(=O)C(C)(C)C)c1 | 1 | 15 | -3 | -1 | 0 | 8
CC(=O)c1ccc(NC(=S)Nc2cccc3cnccc23)cc1 | 6 | 65* | 13 | 19 | · | 11
CCN=C1SCC(=O)N1c1ccc(OC)cc1 | 5 | 7 | 44* | 14 | -1 | 11
CS(=O)(=O)N(Cc1ccccc1)c1ccc(C(=O)NC2CCCCC2O)cc1 (stereo not drawn) | -61 | -5 | 14 | 18 | 0 | 106*
NC(=O)COC(=O)c1ccc(Cl)c(S(=O)(=O)N2CCN(c3ccc(F)cc3)CC2)c1 | 9 | 33 | 45* | 20 | 0 | 24
FC(F)C(F)(F)C(F)(F)C(F)(F)c1cc(-c2ccccc2)n[nH]1 | -6 | 50* | -11 | 1 | -1 | 50*
Cc1ccc(CNC(=O)CSc2nc3ccsc3c(=O)n2NC(=O)c2ccccc2)cc1 | · | -2 | -3 | -7 | 2 | 1
O=C(CSc1nccc(=O)[nH]1)c1cc2ccccc2o1 | -9 | -7 | 46* | -5 | · | 2
COCCCNC(=O)CS(=O)(=O)Cc1nc(-c2cccc(OC)c2)oc1C | -2 | 2 | -14 | 2 | -5 | 14
CCOC(=O)c1sc(NCCNc2nc(C)c(C(=O)OCC)s2)nc1C | -44 | · | · | · | · | ·
Cc1cc(C)nc(S/C=C/C(=O)c2ccccc2F)n1 | -2 | -3 | -5 | -8 | · | 4
